Reference: ChEMBL document CHEMBL5705902, “Role of G Protein-Coupled Receptor Kinases 2 and 3 in μ-Opioid Receptor Desensitization and Internalization” (Mol Pharmacol, 2015)
The source made the active and inactive calls. No cut-off for these calls is given here.

Columns and labels:
[1] = target: Mu-type opioid receptor (Rattus norvegicus) (UniProt P33535); test: Inhibition of MOPr desensitization (unknown origin) assessed as reduction in the morphine induced desensitization at 3 to 30 uM incubated for 15 mins; conditions: dose 3-30 µM
Target sequence in this assay (P33535 whole entry, looked up, the tested form may be a part): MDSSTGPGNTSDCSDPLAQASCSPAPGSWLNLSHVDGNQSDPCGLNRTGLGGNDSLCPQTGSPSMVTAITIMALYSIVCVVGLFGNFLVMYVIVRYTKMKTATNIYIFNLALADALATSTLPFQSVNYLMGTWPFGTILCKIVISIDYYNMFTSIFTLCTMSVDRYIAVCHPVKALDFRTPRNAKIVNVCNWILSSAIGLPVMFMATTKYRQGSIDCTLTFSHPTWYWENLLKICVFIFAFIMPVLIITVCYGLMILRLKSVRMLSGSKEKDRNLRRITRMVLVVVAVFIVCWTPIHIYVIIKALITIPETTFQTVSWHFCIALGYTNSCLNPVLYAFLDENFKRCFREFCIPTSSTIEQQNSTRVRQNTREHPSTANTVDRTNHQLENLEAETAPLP

[2] = target: Mu-type opioid receptor (Rattus norvegicus) (UniProt P33535); test: Inhibition of HA-tagged rat MOPr stably expressing in HEK293 cells assessed as increase in DAMGO-induced Elk1 phosphorylation level at 30 uM preincubated for 30 mins by westernblot analysis; format: functional, cell-based
How it was run: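 HA-MOPr HEK 293 cells were serum-starved 24 h and pretreated with inhibitor (30 μM) for 30 min, then given DAMGO 10 μM for 5 min.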
Target sequence in this assay (P33535 whole entry, the tested form may be a part): as the sequence (P33535 whole entry, looked up, the tested form may be a part) above

[3] = target: Casein kinase 2 (Homo sapiens) (UniProt P67870+P68400+P19784+Q8NEV1); test: Inhibition of human CK2 assessed as remaining activity at 1 uM in presence of 32ATP relative to control; format: protein assay
How it was run: (§1)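 Express screen of 52 purified human kinases run as a radioactive filter-binding assay with 32ATP, at 1 μM inhibitor. ATP was at or below each kinase's calculated Km. Activity is given as percent of the activity without inhibitor. Run in duplicate; mean with S.D.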

[4] = target: Calcium/calmodulin-dependent protein kinase type 1 (Homo sapiens) (UniProt Q14012); test: Inhibition of human CAMK1 assessed as remaining activity at 1 uM in presence of 32ATP relative to control
How it was run: as §1

[5] = target: Mu-type opioid receptor (Rattus norvegicus) (UniProt P33535); test: Inhibition of HA-tagged rat MOPr in HEK293 cells assessed as prevention in DAMGO induced MOPr phosphorylation at Thr376 level at 30 uM preincubated for 30 mins by western blot analysis; format: functional, cell-based
Target sequence in this assay (P33535 whole entry, the tested form may be a part): as the sequence (P33535 whole entry, looked up, the tested form may be a part) above

[6] = target: Rho-associated protein kinase 2 (Homo sapiens) (UniProt O75116); test: Inhibition of human ROCK 2 assessed as remaining activity at 1 uM in presence of 32ATP relative to control
How it was run: (§2)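 Express panel of 52 purified human kinases run in vitro. Kinase activity was measured directly by a radioactive filter-binding assay with ³²ATP, at ATP levels at or below each kinase's calculated Km for ATP. The compound was tested at 1 μM. Each assay was run in duplicate, and activity is given as the mean percentage (with S.D.) of activity without inhibitor.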

[7] = target: c-Jun N-terminal kinase, JNK (Homo sapiens) (UniProt P45983+P53779+P45984); test: Inhibition of JNK (unknown origin) at 1 uM in presence of 32ATP relative to control; format: protein assay
How it was run: as §1

[8] = target: Ribosomal protein S6 kinase alpha-1 (Homo sapiens) (UniProt Q15418); test: Inhibition of human RSK1 assessed as remaining activity at 1 uM in presence of 32ATP relative to control
How it was run: as §2

[9] = target: Mu-type opioid receptor (Rattus norvegicus) (UniProt P33535); test: Inhibition of HA-tagged rat MOPr stably expressing in HEK293 cells assessed as increase in DAMGO-induced ERK1/2 phosphorylation level at 3 to 30 uM preincubated for 30 mins by westernblot analysis; format: functional, cell-based; conditions: dose 3-30 µM
How it was run: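 HEK 293 cells stably expressing HA-tagged rat MOPr were grown to 90% confluence and serum-starved 24 h. Inhibitor was added for 30 min, then DAMGO 10 μM for 5 min. pERK1/2 was measured by Western blot with ECL detection. Densitometry was done in duplicate, normalized to total ERK1/2 and expressed as % of maximal DAMGO response; n = 4.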
Target sequence in this assay (P33535 whole entry, the tested form may be a part): as the sequence (P33535 whole entry, looked up, the tested form may be a part) above

[10] = target: Serine/threonine-protein kinase N2 (Homo sapiens) (UniProt Q16513); test: Inhibition of human PRK2 assessed as remaining activity at 1 uM in presence of 32ATP relative to control
How it was run: as §2

[11] = target: Tyrosine-protein kinase JAK2 (Homo sapiens) (UniProt O60674); test: Inhibition of human JAK2 assessed as remaining activity at 1 uM in presence of 32ATP relative to control
How it was run: as §2

Homo sapiens = organism: Homo sapiens; test: Inhibition of CAMKK (unknown origin) at 1 uM in presence of 32ATP relative to control
How it was run: as §1

[12] = target: Mu-type opioid receptor (Mus musculus) (UniProt P42866); test: Inhibition of MOPr desensitization in C57BL/6J mouse LC neuron cells assessed as reduction in the Met-Enk induced desensitization at 3 uM incubated for 15 mins before
[13] = target: Mu-type opioid receptor (Rattus norvegicus) (UniProt P33535); test: Inhibition of HA-tagged rat MOPr in HEK293 cells assessed as prevention in DAMGO induced MOPr phosphorylation at Thr370 level at 30 uM preincubated for 30 mins by western blot analysis; format: functional, cell-based
Target sequence in this assay (P33535 whole entry, the tested form may be a part): as the sequence (P33535 whole entry, looked up, the tested form may be a part) above

[14] = target: Beta-adrenergic receptor kinase 1 (Homo sapiens) (UniProt P25098); test: Inhibition of human GRK2 at 1 uM relative to control
[15] = target: Mu-type opioid receptor (Rattus norvegicus) (UniProt P33535); test: Inhibition of MOPr desensitization in wistar rat LC neuron cells assessed as reduction in the Met-Enk induced desensitization at 30 uM incubated for 15 mins before in the presence of SP600125; format: functional, cell-based
Target sequence in this assay (P33535 whole entry, the tested form may be a part): as the sequence (P33535 whole entry, looked up, the tested form may be a part) above

[16] = target: Protein kinase C alpha type (Homo sapiens) (UniProt P17252); test: Inhibition of human PKCalpha assessed as remaining activity at 1 uM in presence of 32ATP relative to control
How it was run: as §2

[17] = target: Mu-type opioid receptor (Rattus norvegicus) (UniProt P33535); test: Inhibition of MOPr desensitization in wistar rat LC neuron cells assessed as reduction in the Met-Enk induced desensitization at 30 uM incubated for 15 mins before relative to control; format: functional, cell-based
How it was run: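 Whole-cell patch clamp of GIRK currents in locus coeruleus slices from male Wistar rats (5–8 weeks). Inhibitor was given at least 15 min before and during the agonist, all drugs by superfusion. Percent desensitization was taken over 10 min of opioid agonist application. Met-Enk n = 5, endomorphin-2 n = 6; ANOVA.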
Target sequence in this assay (P33535 whole entry, the tested form may be a part): as the sequence (P33535 whole entry, looked up, the tested form may be a part) above

[18] = target: Serine/threonine-protein kinase Sgk1 (Homo sapiens) (UniProt O00141); test: Inhibition of human SGK1 at 1 uM in presence of 32ATP relative to control
How it was run: as §2

[19] = target: 3-phosphoinositide-dependent protein kinase 1 (Homo sapiens) (UniProt O15530); test: Inhibition of human PDK1 assessed as remaining activity at 1 uM in presence of 32ATP relative to control
[20] = target: Serine/threonine-protein kinase PLK1 (Homo sapiens) (UniProt P53350); test: Inhibition of human PLK1 assessed as remaining activity at 1 uM in presence of 32ATP relative to control
How it was run: as §2

[21] = target: Mu-type opioid receptor (Rattus norvegicus) (UniProt P33535); test: Inhibition of HA-tagged rat MOPr in HEK293 cells assessed as reduction in DAMGO induced MOPr internalization level at 30 uM preincubated for 30 mins by ELISA method; format: functional, cell-based
How it was run: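 Surface HA-MOPr in HEK 293 cells was prelabeled with anti-HA for 1 h at 4°C, then inhibitor (3 or 30 μM) was given for 30 min at 37°C, then DAMGO 10 μM at 37°C. Surface receptor was measured by ELISA and normalized to cells not exposed to DAMGO; n = 3–4.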

[22] = target: Mu-type opioid receptor (Rattus norvegicus) (UniProt P33535); test: Inhibition of MOPr desensitization in wistar rat LC neuron cells assessed as Met-Enk response at 3 uM incubated for 15 mins relative to control
[23] = target: Serine/threonine-protein kinase Chk2 (Homo sapiens) (UniProt O96017); test: Inhibition of human CHK2 assessed as remaining activity at 1 uM in presence of 32ATP relative to control
How it was run: as §1

Chain of Serine/threonine-protein kinase N2 (Homo sapiens) (Q16513 whole entry, looked up): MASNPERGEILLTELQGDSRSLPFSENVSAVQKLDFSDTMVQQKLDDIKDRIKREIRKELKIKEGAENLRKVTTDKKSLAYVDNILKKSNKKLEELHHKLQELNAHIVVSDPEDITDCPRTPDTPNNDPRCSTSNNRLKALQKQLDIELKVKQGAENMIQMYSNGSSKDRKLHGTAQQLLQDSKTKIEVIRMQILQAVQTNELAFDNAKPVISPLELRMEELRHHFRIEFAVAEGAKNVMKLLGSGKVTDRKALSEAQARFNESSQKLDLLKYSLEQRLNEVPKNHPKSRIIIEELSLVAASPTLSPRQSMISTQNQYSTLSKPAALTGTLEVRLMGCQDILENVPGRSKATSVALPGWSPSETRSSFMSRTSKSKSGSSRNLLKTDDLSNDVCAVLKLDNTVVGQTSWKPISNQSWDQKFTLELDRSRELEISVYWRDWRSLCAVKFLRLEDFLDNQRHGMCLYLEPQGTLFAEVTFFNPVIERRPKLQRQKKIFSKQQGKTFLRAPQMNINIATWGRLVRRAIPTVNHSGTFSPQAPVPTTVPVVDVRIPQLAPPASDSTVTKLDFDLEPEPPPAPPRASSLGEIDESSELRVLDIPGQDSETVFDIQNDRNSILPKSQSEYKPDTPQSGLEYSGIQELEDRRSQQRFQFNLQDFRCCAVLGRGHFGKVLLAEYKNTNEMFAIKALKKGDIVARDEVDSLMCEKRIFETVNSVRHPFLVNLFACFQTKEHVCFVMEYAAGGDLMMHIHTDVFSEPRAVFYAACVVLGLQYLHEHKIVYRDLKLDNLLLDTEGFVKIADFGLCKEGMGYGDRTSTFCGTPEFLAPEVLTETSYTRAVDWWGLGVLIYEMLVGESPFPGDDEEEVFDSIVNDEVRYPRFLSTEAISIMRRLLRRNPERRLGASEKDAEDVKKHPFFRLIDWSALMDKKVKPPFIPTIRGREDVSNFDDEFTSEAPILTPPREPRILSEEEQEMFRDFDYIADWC
Chain of Ribosomal protein S6 kinase alpha-1 (Homo sapiens) (Q15418 whole entry): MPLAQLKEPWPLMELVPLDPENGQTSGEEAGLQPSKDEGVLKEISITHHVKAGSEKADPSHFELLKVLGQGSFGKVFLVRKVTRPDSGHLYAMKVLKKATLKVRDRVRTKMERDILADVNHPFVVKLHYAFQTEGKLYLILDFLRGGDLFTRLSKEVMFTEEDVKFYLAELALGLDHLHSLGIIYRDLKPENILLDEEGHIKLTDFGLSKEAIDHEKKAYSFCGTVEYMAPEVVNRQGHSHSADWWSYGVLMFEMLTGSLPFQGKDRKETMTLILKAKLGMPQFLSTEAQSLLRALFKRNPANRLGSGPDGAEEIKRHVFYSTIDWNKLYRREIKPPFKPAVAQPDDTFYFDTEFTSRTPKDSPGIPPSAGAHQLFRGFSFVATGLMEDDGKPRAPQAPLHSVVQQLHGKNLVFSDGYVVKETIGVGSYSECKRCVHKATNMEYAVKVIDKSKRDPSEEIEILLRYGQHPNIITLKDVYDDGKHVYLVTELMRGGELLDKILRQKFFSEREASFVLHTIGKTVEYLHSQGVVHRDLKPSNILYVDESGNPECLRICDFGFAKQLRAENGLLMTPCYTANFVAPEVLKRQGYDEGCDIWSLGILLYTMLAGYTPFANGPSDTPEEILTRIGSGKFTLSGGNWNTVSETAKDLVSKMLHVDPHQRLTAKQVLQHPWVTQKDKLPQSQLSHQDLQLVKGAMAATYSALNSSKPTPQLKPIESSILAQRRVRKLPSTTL
Chain of Serine/threonine-protein kinase Sgk1 (Homo sapiens) (O00141 whole entry): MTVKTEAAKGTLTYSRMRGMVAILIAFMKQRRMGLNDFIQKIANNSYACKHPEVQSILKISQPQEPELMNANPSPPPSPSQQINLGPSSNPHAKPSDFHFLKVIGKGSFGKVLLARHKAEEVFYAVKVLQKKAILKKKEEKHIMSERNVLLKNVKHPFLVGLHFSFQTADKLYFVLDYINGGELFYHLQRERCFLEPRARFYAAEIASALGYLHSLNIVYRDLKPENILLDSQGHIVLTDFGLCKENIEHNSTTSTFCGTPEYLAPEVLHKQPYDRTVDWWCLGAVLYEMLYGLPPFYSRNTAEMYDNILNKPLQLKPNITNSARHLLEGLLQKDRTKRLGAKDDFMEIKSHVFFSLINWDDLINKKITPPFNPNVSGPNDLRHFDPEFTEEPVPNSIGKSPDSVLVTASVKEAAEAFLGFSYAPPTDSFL
Chain of Serine/threonine-protein kinase PLK1 (Homo sapiens) (P53350 whole entry): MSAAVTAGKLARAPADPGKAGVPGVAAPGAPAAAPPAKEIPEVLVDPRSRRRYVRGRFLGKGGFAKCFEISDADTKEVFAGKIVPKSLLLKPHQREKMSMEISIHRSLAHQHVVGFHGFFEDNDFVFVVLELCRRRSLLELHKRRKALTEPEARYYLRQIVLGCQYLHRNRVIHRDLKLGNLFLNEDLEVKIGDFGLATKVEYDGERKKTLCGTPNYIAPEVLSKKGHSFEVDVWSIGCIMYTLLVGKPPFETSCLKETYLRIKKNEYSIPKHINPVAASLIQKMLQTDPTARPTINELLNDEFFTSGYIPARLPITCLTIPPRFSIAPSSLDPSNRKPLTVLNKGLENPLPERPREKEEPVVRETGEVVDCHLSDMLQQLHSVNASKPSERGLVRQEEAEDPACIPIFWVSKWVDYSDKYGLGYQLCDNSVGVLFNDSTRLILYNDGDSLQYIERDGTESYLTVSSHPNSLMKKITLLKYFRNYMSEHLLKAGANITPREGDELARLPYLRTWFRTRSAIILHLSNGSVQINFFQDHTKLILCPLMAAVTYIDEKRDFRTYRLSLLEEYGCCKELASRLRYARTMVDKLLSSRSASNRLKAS
Chain of Beta-adrenergic receptor kinase 1 (Homo sapiens) (P25098 whole entry): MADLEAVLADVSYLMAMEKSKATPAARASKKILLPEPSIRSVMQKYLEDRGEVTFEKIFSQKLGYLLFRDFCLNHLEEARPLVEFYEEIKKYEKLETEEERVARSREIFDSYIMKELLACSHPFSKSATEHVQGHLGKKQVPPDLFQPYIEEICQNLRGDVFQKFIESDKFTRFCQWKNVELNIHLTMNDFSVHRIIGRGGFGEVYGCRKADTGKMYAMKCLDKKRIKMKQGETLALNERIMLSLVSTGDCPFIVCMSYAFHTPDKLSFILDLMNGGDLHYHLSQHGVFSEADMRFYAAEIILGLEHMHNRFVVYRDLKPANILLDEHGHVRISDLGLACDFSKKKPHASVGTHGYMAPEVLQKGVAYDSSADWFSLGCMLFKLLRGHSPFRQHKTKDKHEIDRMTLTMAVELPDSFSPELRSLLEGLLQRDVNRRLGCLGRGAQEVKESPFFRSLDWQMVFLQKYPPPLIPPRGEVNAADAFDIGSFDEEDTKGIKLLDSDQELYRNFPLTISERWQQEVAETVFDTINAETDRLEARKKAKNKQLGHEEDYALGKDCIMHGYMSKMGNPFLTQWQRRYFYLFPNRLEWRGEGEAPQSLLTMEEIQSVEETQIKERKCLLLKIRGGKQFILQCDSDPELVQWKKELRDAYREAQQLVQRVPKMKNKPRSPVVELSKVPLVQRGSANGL
Chain of Calcium/calmodulin-dependent protein kinase type 1 (Homo sapiens) (Q14012 whole entry, looked up): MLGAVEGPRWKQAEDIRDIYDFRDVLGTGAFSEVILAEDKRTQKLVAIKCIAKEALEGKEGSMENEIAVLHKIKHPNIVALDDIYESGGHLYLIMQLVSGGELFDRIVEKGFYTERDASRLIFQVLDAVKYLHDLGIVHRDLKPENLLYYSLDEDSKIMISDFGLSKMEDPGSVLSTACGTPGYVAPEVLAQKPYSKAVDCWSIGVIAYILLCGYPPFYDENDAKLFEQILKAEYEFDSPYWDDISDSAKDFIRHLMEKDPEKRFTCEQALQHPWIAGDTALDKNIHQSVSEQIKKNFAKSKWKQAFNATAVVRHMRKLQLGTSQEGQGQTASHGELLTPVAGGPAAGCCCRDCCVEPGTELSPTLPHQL

`Cn1c(CNc2cccc(C(=O)NCc3ccccc3C(F)(F)F)c2)nnc1-c1ccncc1` was tested, and the inhibition [1] was “Active”, the inhibition [2] was “inactive” and the Activity [3] was 106%. The Activity [4] was 101%, the inhibition [5] was “Active” and the Activity [6] was 53%. The inhibition [7] was < 20%, the Activity [8] was 48% and the inhibition [9] was “inactive”. The Activity [10] was 7%, the Activity [11] was 94% and the inhibition (Homo sapiens) was < 20%. For the same compound, the inhibition [12] was “Active”, the inhibition [13] was “Active” and the inhibition [14] was > 90%. For the same compound, the inhibition [15] was “inactive”, the Activity [16] was 96% and the desensitization [17] was 15%. For the same compound, the inhibition [18] was 69%, the Activity [19] was 93% and the Activity [20] was 106%. For the same compound, the inhibition [21] was “Active”, the Met-Enk (600 nM) response, % of initial [22] was 94% and the Activity [23] was 79%.
